# Assay outcomes (PubChem BioAssay)
# Compounds with a hit are over-represented: about 3.1% of the library has one in this group of screens.
# Tb hexokinase: Trypanosoma brucei hexokinase 1 inhibitors, primary screen, biochemical, G6PDH-coupled NADH absorbance, MLSCN library; hexokinase 1 [Trypanosoma brucei]; recombinant TbHK1, G6PDH-coupled NADH A340; inhibition, % at 10 µM; actives 0.11% (n = 220,000); AID 1430, 2008;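 active = inhibition of 50% or more in the single-dose primary screen; inactive = inhibition below 50%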
# HSF1 inhib: HSF1 inhibitors in luciferase reporter cells, primary screen, cell-based, NIH3T3, luminescence; activity change, negative = inhibition, % at 7.5 µM (by protocol); NIH3T3-HGL HSE-luciferase, MG132-induced, luminescence 8 h; stronger effect = lower value; actives 0.77% (n = 300,000); AID 2098, 2009;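 active = more than half of replicate wells show activity change below -50%, luminescence cut by over half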;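 note: luciferase reports HSF-1 transcriptional activity via heat shock element; 0% = median of DMSO wells and -100% = zero luminescence signal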
# HSF1 activator: HSF-1 activators, primary screen, NIH3T3-HGL cells, MG132 stress, luminescence, single point; AID 504408, 2011; NIH3T3-HGL HSF-1 luciferase reporter, 8 h; 100% = twice DMSO control signal; actives 1.7% (n = 300,000); activation, % at 9 µM;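 active = mean replicate activation of at least 50% with a set share of replicates each reaching 50%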;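 note: 0% = median of the neutral control wells and 100% = twice that signal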
# HSP90 inh: HSP90 inhibitors, primary screen, cell lysate, luminescence; Rabbit reticulocyte lysate, luciferase refolding luminescence, 3 h; inhibition, % at 5.6 µM; actives 0.91% (n = 290,000); AID 1789, 2009;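 active = inhibition above the screen-wide mean plus 3 SD, computed separately per campaign, cut at about 16% in these data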;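 note: 0% = DMSO wells and 100% = 60 µM geldanamycin wells; inhibitors lower the luminescence because luciferase stays unfolded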
# Hsp70 act: Hsp70 transcriptional activators, primary screen, cell-based, HeLa, Hsp70 promoter luciferase, luminescence, 10 µM; HeLa Hsp70 promoter luciferase reporter; scaled: vehicle 0, proteasome-inhibitor control 100%; activation, % at 10 µM; actives 0.04% (n = 200,000); AID 1203, 2008;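 active = activation above the mean across all tested compounds plus 3 SD, cutoff set per campaign, cut at about 5.5% in these data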;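 note: 100% = MG132 at 30 µM as the positive control and 0% = DMSO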
# HKDC1 inh: HKDC1 hexokinase inhibitors, primary screen, biochemical, fluorescence, uHTS | actives 0.16% (n = 340,000) | AID 493160, 2011 | recombinant HKDC1, G6PDH/diaphorase resazurin coupled fluorescence | inhibition, % at 20 µM | Q2TB90;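 active = inhibition above about 35% when tested at 20 µM, limit read from the data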;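 note: plate controls were DMSO wells with enzyme for no effect and DMSO wells lacking enzyme for full effect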
# Target sequence (Q2TB90 whole entry, looked up): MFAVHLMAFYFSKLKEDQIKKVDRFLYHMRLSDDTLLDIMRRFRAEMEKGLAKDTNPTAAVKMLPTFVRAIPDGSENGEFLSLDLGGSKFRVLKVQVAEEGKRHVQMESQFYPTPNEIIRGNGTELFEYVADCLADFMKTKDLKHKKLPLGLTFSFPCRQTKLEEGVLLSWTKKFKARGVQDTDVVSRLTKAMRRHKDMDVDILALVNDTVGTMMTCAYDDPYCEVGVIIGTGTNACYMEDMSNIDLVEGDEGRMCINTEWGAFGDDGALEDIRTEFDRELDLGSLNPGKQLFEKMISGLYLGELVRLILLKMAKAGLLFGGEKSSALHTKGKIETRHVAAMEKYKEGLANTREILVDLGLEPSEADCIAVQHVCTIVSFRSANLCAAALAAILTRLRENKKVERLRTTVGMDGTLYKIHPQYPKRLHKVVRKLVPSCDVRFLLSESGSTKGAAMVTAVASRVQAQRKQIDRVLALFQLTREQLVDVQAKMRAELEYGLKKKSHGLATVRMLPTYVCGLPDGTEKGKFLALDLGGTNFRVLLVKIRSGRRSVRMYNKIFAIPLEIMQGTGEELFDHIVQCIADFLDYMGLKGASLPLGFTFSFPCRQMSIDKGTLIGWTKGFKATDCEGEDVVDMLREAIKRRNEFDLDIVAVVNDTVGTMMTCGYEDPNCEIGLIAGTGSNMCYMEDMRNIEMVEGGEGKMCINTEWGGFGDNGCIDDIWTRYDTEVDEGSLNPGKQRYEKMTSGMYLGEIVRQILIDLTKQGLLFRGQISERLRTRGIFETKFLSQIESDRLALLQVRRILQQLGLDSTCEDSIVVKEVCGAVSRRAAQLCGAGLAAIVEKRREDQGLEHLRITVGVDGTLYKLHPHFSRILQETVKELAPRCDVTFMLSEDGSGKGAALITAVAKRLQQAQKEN
#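 Test system: recombinant HKDC1 (HK5) hexokinase enzyme, produced in-house; Amount: enzyme 5 µg/mL final; Buffer or medium: Tris pH 8.0 buffer with MgCl2, Tween-20, BSA, BME; Reagent: glucose and ATP substrates; Doses: 20 µM test compound, 1% DMSO; Incubation: 90 min reaction incubation at room temperature, dark; Detection: resorufin fluorescence at 613 nm.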
# Starred values were filed as active, the others as inactive; . = not tested or not shown.
SMILES,Tb hexokinase,HSF1 inhib,HSF1 activator,HSP90 inh,Hsp70 act,HKDC1 inh
CCCCN(CC)C(=O)c1oc2ccc(S(=O)(=O)N3CCCC3)cc2c1C,.,-0.1,-4.9,-1.6,.,-8.2
CCCc1ccc(-c2cc(NC(=O)CSc3nnc(N)s3)n(-c3ccccc3)n2)cc1,3.9,38.5,61.4*,-1.6,-0.1,-4.5
Clc1ccc(-c2nc(-c3ccncc3)no2)c(Cl)c1,.,19.3,43.0,.,.,-1.9
CC(NC(=O)c1ccc2c(c1)C(=O)N(Cc1cccnc1)C2=O)c1ccccc1 (centres undefined),.,0.2,-9.1,2.4,.,-6.8
Cc1cccc(NC(=O)c2ccc(C)c(S(=O)(=O)N3CCOCC3)c2)n1,.,.,.,.,.,-5.1
COc1ccc(CNC(=O)CN2C(=O)C(C)N(c3ccc(C)cc3)C2=O)cc1 (centres undefined),3.6,16.3,53.9*,0.5,0.1,-1.6
COc1cc2ccccc2cc1C(=O)Nc1ccccc1Cl,.,65.7,92.6*,-3.5,.,3.4
O=C(Nc1cccc(-c2ccc(F)cc2)c1)C1CCCN(C(=O)c2cscn2)C1 (centres undefined),.,-71.0*,-77.4,-3.2,.,-3.1
O=C(CCSc1ccc(Cl)cc1)N1CCCCCC1,-2.7,75.3,107.4*,-2.8,-0.2,-5.9
O=C(O)CCSc1nnc(-c2ccc3c(c2)OCO3)o1,2.6,-52.1*,-59.6,16.1*,-0.3,2.8
CC(C)N(C(=O)COC(=O)CCC(=O)c1cccs1)c1ccccc1,.,.,.,.,.,-1.0
CCc1c(C)c(C#N)c2nc3ccccc3n2c1Cl,-4.7,378.3,435.4*,-1.6,-0.3,.
COC(=O)/C(=C\C(=O)c1ccccc1)Nc1ccc(OC)cc1,-17.3,23.9,50.6*,2.0,.,1.4
Cc1ccc(-c2nc3ccccn3c2C=O)cc1,-9.3,-1.0,-14.7,0.6,0.5,-4.0
CC(C)(C)n1ncc2c(=O)n(CC(=O)NCc3ccc(F)cc3)cnc21,0.7,5.1,26.5,16.4*,0.2,6.9
COc1ccccc1C1C(C(C)=O)=C(O)C(=O)N1c1ccc(O)cc1 (centres undefined),.,-1.7,-1.1,5.7,.,-3.7
CCN(CCNC(=O)CS(=O)(=O)Cc1nc(-c2cccc(OC)c2)oc1C)c1ccccc1,-9.4,53.7,78.4*,0.8,-0.2,11.1
Cc1ccccc1CNC1CCCCC1,0.1,-5.3,-6.8,-0.7,0.3,-0.8
O=C1C2CC=CCC2C(=O)N1Cc1nnc(-c2ccc(Cl)cc2)o1 (centres undefined),-1.1,28.6,55.9*,-1.7,-0.1,13.8
O=C(NCC1CCCO1)c1cc2ccccc2o1 (centres undefined),.,10.3,4.7,-3.6,.,-6.8
S=C(NCc1ccco1)N1CCN(c2cccc(Cl)c2)CC1,-4.6,44.3,54.2*,-2.1,0.0,3.2
Clc1ncccc1-c1nc2ccccc2s1,-6.0,9.0,1.6,-1.2,0.1,15.5
Cc1cccc(CS(=O)(=O)c2ncc(Cl)c(C(=O)Nc3c(C)cccc3C)n2)c1,.,430.1,481.7*,3.7,.,1.1
CCN1CCCC1CNC(=O)c1cc2cc(F)ccc2[nH]1 (centres undefined),.,-8.8,0.2,2.1,.,-6.3
CC(C)n1nc(C(=O)Nc2cccc(S(=O)(=O)N3CCOCC3)c2)c2ccccc2c1=O,.,.,.,.,.,-5.6
SMILES,Tb hexokinase,HSF1 inhib,HSF1 activator,HSP90 inh,Hsp70 act,HKDC1 inh
O=c1cc(CN2CCN(Cc3ccc(F)cc3)C(CCO)C2)[nH]c2ccccc12 (centres undefined),.,5.6,-2.4,-4.2,.,-1.3
COc1cc(Cl)c(C)cc1Nc1ncccn1,.,3.5,-11.9,-4.2,.,0.5
O=C(N/N=C/c1ccc(Cl)c([N+](=O)[O-])c1)c1cc(-c2ccccc2)nc2ccccc12,-4.4,60.2,128.2*,0.3,-0.3,7.2
CCc1nc(SCC(=O)NCCc2ccccc2)c2oc3ccccc3c2n1,-9.4,-4.8,12.7,-4.0,-0.3,4.2
Cc1ccc(C(=O)Nc2cccnc2Cl)cc1Cl,.,20.3,58.7*,-6.9,.,-1.7
CCC1(O)CC(c2ccccc2)=NN1C(=O)c1ccccc1F (centres undefined),.,1.1,5.0,.,.,-7.5
Cc1ccc(S(=O)(=O)NNC(=O)c2cnn(-c3ccc(Cl)cc3)c2C(F)(F)F)cc1,37.3,32.3,60.8*,0.6,.,-1.0
Nc1nc(CSc2ncn(-c3ccccc3)n2)cs1,-1.5,-85.5*,-88.1,0.3,0.2,6.1
NCc1cc2c3c(c1)CCCN3CCC2,.,2.8,-5.2,-0.3,.,1.4
